MrgX1 agonist: human MrgX1 receptor agonism, primary screen. Q96LB2. MrgX1-HEK293 cells, Fluo-4 calcium fluorescence, agonist mode; stronger effect = higher value. B-score at 10 µM. hit rate 0.44% among 310,000. AID 588627;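 active = calcium response B-score plate-corrected fluorescence ratio at least 3 library SD, with starting fluorescence B-score inside 5 SD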
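times = overnight plating, then 30 min 37 °C plus 30 min room-temperature dye loading | assay system = stable human MrgX1 HEK293 cell line | input = fifteen thousand cells per well | signal = kinetic calcium dye fluorescence, Fluo-4 NW | dosing = compound delivered in addition one of three | read-out = B-scored fluorescence response ratio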
MrgX1 antag: blocks BAM8-22 activation of human MrgX1 receptor | B-score at 10 µM | hit rate 1.3% among 310,000 | MRGX1-HEK293 calcium flux, Fluo-4, BAM8-22 antagonism; stronger effect = lower value;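 active = calcium-response B-score plate-corrected more than 3 library SD below zero, starting fluorescence within 5 deviations, no agonist response on first addition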;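 note: peak minus trough fluorescence over baseline after final BAM8-22 challenge near maximal dose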
MrgX1 allo act: allosterically activates human MrgX1 receptor signaling; Q96LB2; MrgX1-HEK293, Fluo-4 calcium flux, FDSS; stronger effect = higher value; B-score at 10 µM; hit rate 0.63% among 310,000; AID 588675;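 active = plate-corrected calcium response at least 3 library SD above typical, normal starting fluorescence, not activating the receptor alone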;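 note: compound read alongside a low EC10 to EC30 dose of BAM8-22 agonist; peak minus trough fluorescence over baseline measured at the second addition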
KCC2 mod: modulators of human KCC2 chloride dependent transport | B-score of Tl+ flux slope (higher = more flux/activation; lower = inhibition) at 10 µM | Q9H2X9 | KCC2 cells, thallium flux FluoZin-2 fluorescence | hit rate 2.2% among 190,000 | AID 1456;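 active = thallium flux slope and its plate-corrected score both differing from the plate sample mean at a set confidence after two filtering rounds, in either direction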;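 note: slope of fluorescence scaled to starting intensity during 10 to 20 s after thallium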
Target sequence (Q9H2X9 whole entry, looked up): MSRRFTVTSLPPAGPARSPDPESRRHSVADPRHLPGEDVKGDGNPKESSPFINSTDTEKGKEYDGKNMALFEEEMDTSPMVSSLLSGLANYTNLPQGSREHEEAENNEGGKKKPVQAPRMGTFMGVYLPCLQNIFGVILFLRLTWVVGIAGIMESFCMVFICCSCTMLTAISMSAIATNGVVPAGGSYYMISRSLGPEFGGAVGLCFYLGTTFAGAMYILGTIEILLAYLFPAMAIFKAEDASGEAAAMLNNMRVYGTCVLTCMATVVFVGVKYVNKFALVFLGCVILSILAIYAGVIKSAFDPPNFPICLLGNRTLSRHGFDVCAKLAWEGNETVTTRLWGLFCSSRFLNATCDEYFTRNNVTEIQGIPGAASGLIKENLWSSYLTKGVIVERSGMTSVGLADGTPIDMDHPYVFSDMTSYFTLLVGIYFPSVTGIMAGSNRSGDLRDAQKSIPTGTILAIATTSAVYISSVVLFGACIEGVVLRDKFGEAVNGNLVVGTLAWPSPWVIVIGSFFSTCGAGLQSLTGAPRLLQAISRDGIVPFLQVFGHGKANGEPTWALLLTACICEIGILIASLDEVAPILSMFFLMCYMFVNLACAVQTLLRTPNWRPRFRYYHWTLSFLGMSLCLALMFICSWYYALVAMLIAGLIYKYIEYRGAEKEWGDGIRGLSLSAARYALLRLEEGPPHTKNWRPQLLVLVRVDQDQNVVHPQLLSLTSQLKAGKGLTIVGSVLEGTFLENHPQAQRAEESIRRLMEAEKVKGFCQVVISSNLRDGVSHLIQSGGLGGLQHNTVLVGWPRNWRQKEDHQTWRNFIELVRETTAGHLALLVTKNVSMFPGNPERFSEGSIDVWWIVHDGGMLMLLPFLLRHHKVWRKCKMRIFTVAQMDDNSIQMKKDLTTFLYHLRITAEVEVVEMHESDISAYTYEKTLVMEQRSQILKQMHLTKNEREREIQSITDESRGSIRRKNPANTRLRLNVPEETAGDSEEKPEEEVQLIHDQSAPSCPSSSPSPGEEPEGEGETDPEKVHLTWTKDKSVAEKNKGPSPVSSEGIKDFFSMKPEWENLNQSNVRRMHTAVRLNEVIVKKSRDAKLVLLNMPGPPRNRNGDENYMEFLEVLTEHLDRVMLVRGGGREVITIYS
RGS4 block: human RGS4 inhibition; P49798; HEK293 M3R/RGS4 inducible, Fluo-4 calcium flux; stronger effect = higher value; triggered by carbachol at its EC20; B-score at 10 µM; hit rate 0.45% among 310,000;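 active = B-score, a plate-corrected calcium signal, over three deviations above library mean, with baseline fluorescence within five deviations of library mean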;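 note: RGS4 expression induced by doxycycline in cells with stable M3 receptor; B-score is computed from the integrated fluorescence ratio over baseline after carbachol; higher B-score means a larger calcium signal and so more RGS4 inhibition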
RGS4 pot: potentiators or activators of RGS4; hit rate 0.92% among 310,000; HEK293 M3R/inducible RGS4, carbachol calcium flux Fluo4; stronger effect = lower value; B-score at 10 µM;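 active = B-score of the integrated calcium signal more than 4 SD below the library mean, with starting fluorescence not abnormally high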;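 note: negative B-score means reduced calcium response which marks RGS4 activation or potentiation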
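Assay system: Inducible-RGS4 HEK293 cells carrying M3 receptor | Schedule: Compound preincubation 20 min at room temperature before agonist | Signal: Kinetic calcium fluorescence imaging with Fluo4-AM dye, 2 µM | Read-out basis: B score from integrated fluorescence ratio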
RGS4 activ val: RGS4 activation, validation assay | shares compounds with RGS4 pot | HEK293 M3R/RGS4 inducible, carbachol calcium flux Fluo4 | inhibition, % at 10 µM | hit rate 89% among 1,100;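 active = inhibition above 3 SD of the buffer control wells, cut at about 41% in these data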;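 note: signal is the integrated peak-minus-minimum Fluo4 fluorescence over baseline ratio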
M3R Ca counter: counter-screen for RGS4 activators: effect in non-induced cells. shares compounds with RGS4 pot. HEK293 M3R non-induced RGS4, Fluo4 calcium flux; after carbachol challenge at its EC90. inhibition, % at 10 µM. hit rate 82% among 1,100;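 active = inhibition exceeding 3 SD of buffer-only control wells, cut at about 26% in these data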;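 note: percent drop in integrated peak-minus-baseline over baseline Fluo4 ratio after carbachol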
Starred values were filed as active, the others as inactive; i = inactive; nt = not tested or not shown. Compounds with a hit are over-represented: about 4.7% of the library has one in this group of screens.

SMILES	MrgX1 agonist	MrgX1 antag	MrgX1 allo act	KCC2 mod	RGS4 block	RGS4 pot	RGS4 activ val	M3R Ca counter
O=C1CCC(c2ccccc2)(C2CCN(Cc3ccccc3)CC2)C(=O)N1 (configuration not stated)	i	i	i	nt	i	-7.8*	94*	94*
COc1ccccc1C(=O)NNC(=O)C1CC=CCC1 (configuration not stated)	i	i	i	nt	i	i	nt	nt
Cc1ccc(S(=O)(=O)N2[C@@H](c3ccccc3)C(C(=O)O)=CC[C@H]2c2cccc(C)c2)cc1	i	i	i	nt	nt	nt	nt	nt
CN(C)/C=C1\NC(=S)N(c2ccccc2)C1=O	i	i	i	1	i	i	nt	nt
Cc1ccc(C(=O)N(CCc2ccccc2)Cc2ccccc2)cc1S(=O)(=O)N1CCCCC1	i	i	i	nt	i	-8.5*	91*	50*
O=C1NC(=O)/C(=C\c2cn(CC(=O)N3CCOCC3)c3ccccc23)S1	i	i	i	nt	i	i	nt	nt
C/C(O)=c1/ccc2cccc3nc(C)nc1c23	i	i	i	i	i	-8.3*	74*	69*
Cc1ccnc(Nc2nc(-c3ccc(F)cc3)cs2)c1	i	i	i	nt	i	-8.8*	92*	74*
COc1cccc(C2SCC(=O)N2c2ccc(C)cc2)c1OC (configuration not stated)	i	i	i	-0.00078	i	-8.9*	92*	86*
CN(C)CCCNC(=O)c1ccc(-c2nc(-c3ccc(Cl)cc3)cs2)cc1	i	i	i	nt	i	-8.2*	96*	98*
O=C(NNC(=O)C1CC(=O)N(Cc2ccccc2)C1)c1ccc(F)cc1 (configuration not stated)	i	i	i	nt	i	i	nt	nt
CC(CNc1nc2ccc(Cl)cc2n2cnnc12)c1ccccc1 (configuration not stated)	i	i	i	nt	i	i	nt	nt
COc1ccc(NC(=O)CCNS(=O)(=O)c2cc(Br)ccc2Br)cc1S(N)(=O)=O	i	i	i	nt	i	i	nt	nt
CCc1cccc(C)c1NS(=O)(=O)Cc1ccccc1	i	i	i	nt	i	i	nt	nt
Cc1ccc(N/N=C(/Sc2nnnn2-c2ccccc2)C(=O)c2ccccc2)cc1	i	i	i	1.4	i	-16*	0	0
O=[N+]([O-])c1ccc(N2N=C(c3ccco3)CC2c2ccccc2)cc1 (configuration not stated)	i	i	i	0.14	i	i	nt	nt
COC(CNC(=O)Cn1nc(Cc2ccncc2)c2ccccc2c1=O)OC	i	i	i	nt	i	i	nt	nt
CN1CCN(Cc2nc3ccccc3c(=O)n2Cc2nc(-c3ccc([N+](=O)[O-])cc3)cs2)CC1	i	i	i	-0.18	i	i	nt	nt
CCOc1ccc(/C=N/NC(=O)c2ccc(Cn3cc([N+](=O)[O-])cn3)o2)cc1	i	i	i	1.5	i	i	nt	nt
Cc1nc(NS(=O)(=O)c2ccc(Cl)s2)c2c3c(sc2n1)CCCC3	i	i	i	-3.1	i	i	nt	nt
CCOC(=O)COc1nc(-c2ccccc2)cc(-c2ccco2)c1C#N	i	i	i	-0.68	i	-7.7*	88*	54*
CC(C)c1cc(-c2cc(C(=O)NCc3ccccc3)on2)nc(NCC2CC2)n1	i	i	i	-0.4	i	-8.4*	92*	92*
Cc1ccccc1N1CCN(CCCN2C(=O)CC(=C(c3ccccc3)c3ccccc3)C2=O)CC1	i	i	i	1.7	i	-8.4*	90*	43*
COC(=O)C(Nc1ccccc1Cl)(c1cc(C)c(O)c(C)c1)C(F)(F)F (configuration not stated)	i	i	i	-1.8	i	-9.6*	93*	97*
COc1ccc(N(CC(=O)N2CCN(Cc3ccccc3)CC2)S(C)(=O)=O)cc1OC	i	i	i	nt	i	i	nt	nt
SMILES	MrgX1 agonist	MrgX1 antag	MrgX1 allo act	KCC2 mod	RGS4 block	RGS4 pot	RGS4 activ val	M3R Ca counter
O=C1C2CSCN2C(=O)CN1CCCN1CCN(C(c2ccccc2)c2ccccc2)CC1 (configuration not stated)	i	i	i	-0.45	i	-8*	84*	34*
COc1cc(-c2cc(=O)c3c(O)c(OC)c(OC)cc3o2)cc(OC)c1O	i	i	i	0.036	i	-8.3*	0	0
O=S(=O)(/N=C(/Nc1cccc2ccccc12)c1ccc(F)cc1)c1ccccc1	i	i	i	nt	i	i	nt	nt
O=C(Nc1cccc(C(F)(F)F)c1)c1cccc(NS(=O)(=O)c2ccc(O)c(C(=O)O)c2)c1	i	i	i	nt	i	i	nt	nt
Cc1cc(C)nc(/N=C(\N)N(Cc2ccccc2)Cc2ccccc2)n1	i	i	i	-0.29	i	-8.5*	92*	95*
Cc1ccc(-c2n[nH]c(=S)c3ccccc23)cc1S(=O)(=O)NCC1CCCO1 (configuration not stated)	i	i	i	nt	i	i	nt	nt
CCCCn1c2ccc(F)cc2c2nnc(SCCN3CCCCC3)nc21	nt	nt	nt	nt	i	-7.8*	84*	35*
CC(C)=CCc1c(O)ccc2c1OC(c1ccc(O)c(O)c1)CC2=O (configuration not stated)	i	i	i	-1.5	i	-8.7*	93*	78*
COc1cc([C@H]2Oc3c(OC)cc(CCCO[C@@H]4O[C@H](CO)[C@@H](O)[C@H](O)[C@H]4O)cc3[C@@H]2CO)ccc1O	i	i	i	nt	nt	nt	nt	nt
Cc1ccc(CNC(=O)CSc2nc3c(sc4ccccc43)c(=O)n2CCCN2CCCC2)cc1	i	i	i	1	i	-11*	94*	97*
C[C@H](NC(=O)c1nc[nH]c1C(=O)NCCCCCN)C(=O)OCc1ccccc1	i	i	i	nt	i	i	nt	nt
CCCCN(CC)CCNC(=O)c1cc2c(-c3ccc(Cl)cc3)nn(C)c2s1	i	i	i	nt	i	-8.9*	72*	57*
CCC1Sc2ccc(S(=O)(=O)N3CCN(c4ccccc4)CC3)cc2NC1=O (configuration not stated)	i	i	i	nt	i	i	nt	nt
COc1ccccc1N(C(=O)CCl)c1cn(C(C)=O)c2ccccc12	i	i	i	-0.2	i	-8.8*	0	0
O=C(CSc1ncnc2sc3c(c12)CCC3)NCC1CCCO1 (configuration not stated)	i	i	i	nt	i	i	nt	nt
C#CCOCCOCCOCCNc1nc(N2CCOCC2)nc(N2CCN(C(=O)CCCCCCCCCCNC(=O)[C@H]([C@@H](C)CC)n3cc(CCCCN=C(N)N)nn3)CC2)n1	i	i	i	nt	nt	nt	nt	nt
